These results are taken from PMC3444677 (Chemical research in toxicology, 2012).

Series [1] has as its target T1, hERG channel (Homo sapiens, UniProt Q12809). Conditions: for Maximum inhibition of hERG currents: 1.9 μM, mean ± SEM, n = 3; for Rel. Pot., patch clamp: relative potency compared to AZA1. In general terms: hERG is a cardiac potassium channel; its block is linked to QT prolongation.
Series [2] deals with T1, hERG channel. Conditions: for hERG binding of [3H]dofetilide relative to vehicle controls (reduced to): 10 μM; for Rel. Pot., channel binding: relative potency compared to AZA1.
Series [3] has as its target T1, hERG channel. To be noted: for Thallium flux via hERG relative to vehicle controls (reduced to): 30 μM, mean ± SEM, n = 3; for Rel. Pot., thallium flux: relative potency compared to AZA1.
Series [4] deals with Jurkat T lymphocyte cells. To be noted: fold more potent than AZA1; cited from earlier work.
In the next series the target is WT hERG1 channels (Homo sapiens, UniProt Q12809). Description: Two-electrode voltage clamp of WT hERG1 channels in Xenopus oocytes. It counts as cell-based. For orientation: Two-electrode voltage clamp holds a large cell at a set potential and records current.
In a further series the target is F656T hERG1 channels (Homo sapiens, UniProt Q12809, F656T). Put plainly: Two-electrode voltage clamp of F656T hERG1 channels in Xenopus oocytes. It counts as cell-based. To be noted: 10 μM.
For the next series, the target named is Y652A hERG1 channels (Homo sapiens, UniProt Q12809, Y652A). Description: Two-electrode voltage clamp of Y652A hERG1 channels in Xenopus oocytes. It counts as cell-based. To be noted: 10 μM.
The next series addresses T2, hEAG1 channels (Homo sapiens, UniProt O95259).
T2 sequence (O95259 1-962 isoform O95259-2): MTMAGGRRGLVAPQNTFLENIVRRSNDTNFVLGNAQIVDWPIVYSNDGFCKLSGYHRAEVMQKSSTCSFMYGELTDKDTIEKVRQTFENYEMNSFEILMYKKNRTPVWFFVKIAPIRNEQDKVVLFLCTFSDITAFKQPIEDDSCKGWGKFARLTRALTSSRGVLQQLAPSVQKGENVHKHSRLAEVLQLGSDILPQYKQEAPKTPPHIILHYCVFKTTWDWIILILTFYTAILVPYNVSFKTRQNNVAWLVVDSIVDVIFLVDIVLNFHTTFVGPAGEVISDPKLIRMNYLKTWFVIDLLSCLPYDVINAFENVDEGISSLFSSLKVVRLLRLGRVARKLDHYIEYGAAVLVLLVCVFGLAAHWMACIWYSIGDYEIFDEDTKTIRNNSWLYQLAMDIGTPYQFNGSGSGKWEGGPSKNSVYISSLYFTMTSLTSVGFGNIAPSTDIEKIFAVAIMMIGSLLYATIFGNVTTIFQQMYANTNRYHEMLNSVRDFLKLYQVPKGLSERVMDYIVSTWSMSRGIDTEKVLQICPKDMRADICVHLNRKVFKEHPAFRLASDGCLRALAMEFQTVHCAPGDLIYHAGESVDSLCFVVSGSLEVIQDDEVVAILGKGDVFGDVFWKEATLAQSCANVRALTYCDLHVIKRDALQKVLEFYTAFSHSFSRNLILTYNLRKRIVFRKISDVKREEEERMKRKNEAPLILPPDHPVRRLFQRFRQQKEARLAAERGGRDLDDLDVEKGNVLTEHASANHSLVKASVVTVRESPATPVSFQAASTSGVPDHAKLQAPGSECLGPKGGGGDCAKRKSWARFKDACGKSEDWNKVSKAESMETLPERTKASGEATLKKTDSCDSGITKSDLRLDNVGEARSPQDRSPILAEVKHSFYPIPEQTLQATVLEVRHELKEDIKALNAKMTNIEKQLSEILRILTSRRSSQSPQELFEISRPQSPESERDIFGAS
Put plainly: Two-electrode voltage clamp of hEAG1 channels in Xenopus oocytes. It counts as cell-based. Conditions: 10 μM, n = 4. In outline: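 Stage IV–V Xenopus oocytes were injected with ~0.2 ng WT or mutant hEAG1 cRNA, held 2–3 days at 18 °C in Barth's saline, and recorded by two-electrode clamp at 22–24 °C. Holding was −80 mV, with 2-s steps from −70 to +40 mV. G = end-of-pulse current/(Vt − Erev), divided by a Boltzmann-extrapolated control Imax, then Boltzmann-fitted for V0.5 and k.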

[5] abbreviates: 10 μM, during 37.8 s pulse to 0 mV.

Where “and” joins values, the source holds several entries; their conditions need not be identical. Equal values may be shown once.

22-demethyl-azaspiracid [AZA3]: on hERG channel [1], the “Maximum inhibition of hERG currents” value came to 79.7 ± 1.6% and the “Rel. Pot., patch clamp” value is on record as 1.0. Besides, the “hERG binding of [3H]dofetilide relative to vehicle controls (reduced to)” value at hERG channel [2] was 29.3 ± 1.6%. In addition, at hERG channel [3], the “Thallium flux via hERG relative to vehicle controls (reduced to)” value was 16.6 ± 0.50% and the “Rel. Pot., thallium flux” value is 0.7. The “Cytotoxic potency relative to AZA1” value in series [4] is 4.5 fold.
For the compound `C=C(C[C@@]12C[C@@H](C)C[C@H](O1)[C@H]1O[C@]3(C[C@H]1O2)NC[C@H](C)C[C@@H]3C)[C@H]1O[C@@](O)([C@@H](O)[C@@H]2C[C@H]3O[C@@]4(CC[C@]5(CC=C[C@@H](/C=C/CCC(=O)O)O5)O4)[C@H](C)C[C@H]3O2)[C@H](C)C[C@@H]1C` [AZA1, azaspiracid], the “Slope factor k of G-Vt relationship” value is given as 9.6 ± 0.3 on WT hERG1 channels (10 μM, control 8.1 ± 0.3, n = 6); 7.3 ± 0.1 at F656T hERG1 channels (control 7.8 ± 0.1, n = 5); 7.3 ± 0.4 on Y652A hERG1 channels (control 6.4 ± 0.3, n = 5); 15.7 ± 0.7 on hEAG1 channels (control 16.3 ± 0.6). Besides, the “V0.5 of G-Vt relationship” value at WT hERG1 channels (10 μM, control -22.0 ± 0.5 mV, n = 6) is on record as -20.7 ± 0.5 mV; on F656T hERG1 channels (control -31.0 ± 0.2 mV, n = 5), -32.6 ± 0.3 mV; on Y652A hERG1 channels (control -20.7 ± 0.6 mV, n = 5), -26.0 ± 0.8 mV; on hEAG1 channels (control 4.6 ± 0.7 mV) it was 6.4 ± 0.9 mV. The “Amplitude of fast component of onset of block” value at WT hERG1 channels (setting [5]) is 0.325. On WT hERG1 channels (setting [5]), the “Amplitude of slow component of onset of block” value is recorded as 0.433. The “τfast of onset of current block” value at WT hERG1 channels (setting [5]) came out at 2.96 s. For the same compound, the “τslow of onset of current block” value on WT hERG1 channels (setting [5]) was 12.66 s. Besides, on WT hERG1 channels (10 μM, measured at -10 mV, oocytes, n = 6), the “Peak outward hERG1 current, % of control” value was 19.0 ± 2.4 % of control. Moreover, the “Time constant of onset of hERG1 channel block (τonset)” value at WT hERG1 channels (10 μM, repetitive 1-s pulses to 0 mV, oocytes) amounted to 1.5 min. The “Unblocked current, % of control” value at WT hERG1 channels (10 μM, single long pulse to 0 mV after 4 min pulse-free incubation, 10 µM) is 19% and 19.2%. For the same compound, the “Inhibition of peak Itail” value at WT hERG1 channels (10 μM, tail currents at -70 mV, n = 6) is 75 ± 2%. Besides, the “Tail current deactivation time constant, fast component” value on WT hERG1 channels (at -70 mV in the presence of AZA1 (control 249 ± 8 ms), n = 6) is on record as 205 ± 17 ms. Besides, on WT hERG1 channels (at -70 mV in the presence of AZA1 (control 1003 ± 57 ms), n = 6), the “Tail current deactivation time constant, slow component” value stood at 745 ± 44 ms. The “Relative amplitude of the slow component of deactivation” value on WT hERG1 channels (in the presence of AZA1 (control 0.80 ± 0.02)) amounted to 0.72 ± 0.02. At F656T hERG1 channels (test potentials greater than -20 mV, n = 5), the “Reduction of peak Itail” value was determined as 7 ± 1%. Moreover, the “Sensitivity of channel currents to toxin” value at F656T hERG1 channels (test potentials negative to -20 mV) is given as “insensitive”. Moreover, the “Shift of V0.5 for activation” value on Y652A hERG1 channels was -5 mV. In addition, at Y652A hERG1 channels (n = 5), the “Block of peak Itail” value stood at 76 ± 3%. At hEAG1 channels (test potential +40 mV), the “Block of hEAG1 current” value is listed as 15 ± 0.8%. On hERG channel [1], the “Maximum inhibition of hERG currents” value is reported as 79.5 ± 1.8%. Also, the “Rel. Pot., patch clamp” value on hERG channel [1] is reported as 1.0. Also, the “hERG binding of [3H]dofetilide relative to vehicle controls (reduced to)” value at hERG channel [2] is 19.7 ± 1.4%. Moreover, the “Rel. Pot., channel binding” value on hERG channel [2] is 1.0. For the same compound, the “Thallium flux via hERG relative to vehicle controls (reduced to)” value at hERG channel [3] worked out at 10.7 ± 0.56%. Further, the “Rel. Pot., thallium flux” value on hERG channel [3] is 1.0.
With `C=C(C[C@@]12C[C@@H](C)C[C@@H](O1)[C@H]1O[C@]3(C[C@H]1O2)NC[C@H](C)C[C@@H]3C)[C@H]1O[C@@](O)([C@@H](O)[C@@H]2C[C@H]3O[C@@]4(CC[C@]5(CC(C)=C[C@@H](/C=C/CCC(=O)O)O5)O4)[C@H](C)C[C@H]3O2)[C@H](C)C[C@@H]1C` [AZA2, 8-methyl-azaspiracid], on hERG channel [1], the “Maximum inhibition of hERG currents” value was 87.3 ± 0.95% and the “Rel. Pot., patch clamp” value came out at 1.3. At hERG channel [2], the “hERG binding of [3H]dofetilide relative to vehicle controls (reduced to)” value is listed as 22.3 ± 1.0% and the “Rel. Pot., channel binding” value is on record as 0.8. Also, at hERG channel [3], the “Thallium flux via hERG relative to vehicle controls (reduced to)” value was determined as 9.6 ± 0.79% and the “Rel. Pot., thallium flux” value is reported as 0.8. In series [4], the “Cytotoxic potency relative to AZA1” value is 8.3 fold.
